Bioassay records deposited in PubChem BioAssay by Johns Hopkins Ion Channel Center.
RGS4 inh: human RGS4 inhibition; 0.45% of 310,000 active; B-score at 10 µM; HEK293 M3R/RGS4 inducible, Fluo-4 calcium flux; active compounds read high; triggered by carbachol at its EC20; P49798; AID 463165;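 active = B-score, a plate-corrected calcium signal, over three deviations above library mean, with baseline fluorescence within five deviations of library mean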;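 note: RGS4 expression induced by doxycycline in cells with stable M3 receptor; B-score is computed from the integrated fluorescence ratio over baseline after carbachol; higher B-score means a larger calcium signal and so more RGS4 inhibition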
MrgX1 PAM: allosterically activates human MrgX1 receptor signaling; Q96LB2; MrgX1-HEK293, Fluo-4 calcium flux, FDSS; active compounds read high; B-score at 10 µM; 0.63% of 310,000 active; AID 588675;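 active = plate-corrected calcium response at least 3 library SD above typical, normal starting fluorescence, not activating the receptor alone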;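 note: compound read alongside a low EC10 to EC30 dose of BAM8-22 agonist; peak minus trough fluorescence over baseline measured at the second addition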
Target sequence (Q96LB2 whole entry, looked up): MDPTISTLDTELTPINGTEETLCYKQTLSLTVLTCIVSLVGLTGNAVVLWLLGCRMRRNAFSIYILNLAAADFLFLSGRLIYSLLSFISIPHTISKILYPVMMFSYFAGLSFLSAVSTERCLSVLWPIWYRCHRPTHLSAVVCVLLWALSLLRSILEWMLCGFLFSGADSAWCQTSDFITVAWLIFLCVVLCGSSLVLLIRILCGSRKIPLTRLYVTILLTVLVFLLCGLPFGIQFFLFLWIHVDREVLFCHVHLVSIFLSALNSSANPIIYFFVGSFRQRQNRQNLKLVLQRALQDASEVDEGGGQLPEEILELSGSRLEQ
RGS4 pot: potentiators or activators of RGS4 | HEK293 M3R/inducible RGS4, carbachol calcium flux Fluo4; active compounds read low | B-score at 10 µM | 0.92% of 310,000 active;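 active = B-score of the integrated calcium signal more than 4 SD below the library mean, with starting fluorescence not abnormally high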;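 note: negative B-score means reduced calcium response which marks RGS4 activation or potentiation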
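Assay system: Inducible-RGS4 HEK293 cells carrying M3 receptor | Schedule: Compound preincubation 20 min at room temperature before agonist | Signal: Kinetic calcium fluorescence imaging with Fluo4-AM dye, 2 µM | Read-out basis: B score from integrated fluorescence ratio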
MrgX1 antag: blocks BAM8-22 activation of human MrgX1 receptor; 1.3% of 310,000 active; B-score at 10 µM; MRGX1-HEK293 calcium flux, Fluo-4, BAM8-22 antagonism; active compounds read low;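 active = calcium-response B-score plate-corrected more than 3 library SD below zero, starting fluorescence within 5 deviations, no agonist response on first addition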;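 note: peak minus trough fluorescence over baseline after final BAM8-22 challenge near maximal dose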
MrgX1 ag: agonists of human MrgX1 receptor; MrgX1-HEK293 cells, Fluo-4 calcium fluorescence, agonist mode; active compounds read high; B-score at 10 µM; 0.44% of 310,000 active;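 active = calcium response B-score plate-corrected fluorescence ratio at least 3 library SD, with starting fluorescence B-score inside 5 SD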
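Test system: Stable human MrgX1 HEK293 cell line | Schedule: Overnight plating before 1 h dye loading | Read-out basis: Baseline-normalised fluorescence change ratio, B-scored | Detection: Kinetic calcium dye fluorescence, Fluo-4 NW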
* = called active by the depositor. This is a sample that favours compounds with a hit; in the whole collection about 3.5% have one here.

Results for CN1C(=O)C2(c3ccccc31)C1CCCC=C1C(C#N)=C(N)C2(C#N)C#N (stereo not drawn) ?
MrgX1 PAM: 6.7*; MrgX1 antag: inactive; MrgX1 ag: inactive

What do the screens show for `COc1cc(/C=C/C(=O)NCCc2ccc(S(N)(=O)=O)cc2)ccc1OCC#N`?
RGS4 inh: inactive; MrgX1 PAM: 11.7*; RGS4 pot: inactive; MrgX1 antag: inactive; MrgX1 ag: inactive

What do the screens show for `O=C(CCNS(=O)(=O)c1ccccc1)N1CCCCCC1`?
RGS4 inh: inactive; MrgX1 PAM: inactive; RGS4 pot: -7.12*; MrgX1 antag: inactive; MrgX1 ag: inactive

What do the screens show for `COc1ccc(C(=O)CSC#N)cc1OC`?
RGS4 inh: inactive; MrgX1 PAM: inactive; RGS4 pot: inactive; MrgX1 antag: inactive; MrgX1 ag: 34.6*

How did Cc1ccccc1OCC(=O)Nc1ccccc1N1CCCCC1 do in these assays?
RGS4 inh: inactive; MrgX1 PAM: inactive; RGS4 pot: inactive; MrgX1 antag: inactive; MrgX1 ag: inactive

What do the screens show for `Cc1cccn2c(=O)c(C=NCc3ccccc3)c(NCCO)nc12`?
RGS4 inh: inactive; MrgX1 PAM: inactive; RGS4 pot: inactive; MrgX1 antag: inactive; MrgX1 ag: inactive

What do the screens show for `O=C1C2C3C=CC(C3)C2C(=O)N1/N=C/c1cn(Cc2ccc(F)cc2)c2ccccc12` (stereo not drawn)?
RGS4 inh: inactive; MrgX1 PAM: inactive; RGS4 pot: -8.01*; MrgX1 antag: inactive; MrgX1 ag: inactive

What do the screens show for `Cc1nc2nc(SCC(=O)NCCCN3CCCCCC3)nn2c(C)c1Cc1ccccc1`?
RGS4 inh: inactive; MrgX1 PAM: inactive; RGS4 pot: -7.45*; MrgX1 antag: inactive; MrgX1 ag: inactive

Results for Cc1ccc(C(=O)Nc2ccccc2Oc2ccccc2)o1 ?
RGS4 inh: inactive; MrgX1 PAM: inactive; RGS4 pot: inactive; MrgX1 antag: -4.53*; MrgX1 ag: inactive

How did COc1ccccc1NC(=O)COC(=O)Cc1c[nH]c2ccccc12 do in these assays?
RGS4 inh: inactive; MrgX1 PAM: inactive; RGS4 pot: inactive; MrgX1 antag: inactive; MrgX1 ag: inactive

Results for Cc1nn(-c2ccccc2)c(C)c1NC(=O)COC(=O)c1ccc(Cl)c(N)c1 ?
RGS4 inh: inactive; MrgX1 PAM: inactive; RGS4 pot: -7.02*; MrgX1 antag: inactive; MrgX1 ag: inactive

What do the screens show for `Cc1ccc(NC(=O)COC(=O)/C=C/c2c(C)nn(-c3ccc(F)cc3)c2Cl)cc1F`?
RGS4 inh: inactive; MrgX1 PAM: inactive; RGS4 pot: inactive; MrgX1 antag: -5.4*; MrgX1 ag: inactive

What do the screens show for `O=C1CCN(Cc2cccnc2)CCN1[C@H](CO)Cc1ccccc1`?
RGS4 inh: inactive; MrgX1 PAM: inactive; RGS4 pot: inactive; MrgX1 antag: inactive; MrgX1 ag: inactive

Results for O=C(Cc1cccs1)Nc1ccc(S(=O)(=O)N2CCCCC2)cc1 ?
MrgX1 PAM: inactive; MrgX1 antag: inactive; MrgX1 ag: inactive

Results for COC(=O)c1[nH]c2ccccc2c1NC(=O)CNC1CCCCC1 ?
RGS4 inh: inactive; MrgX1 PAM: inactive; RGS4 pot: -6.99*; MrgX1 antag: inactive; MrgX1 ag: inactive

Results for CC(=O)N1CCN(C(=O)CCc2cc(C(C)(C)C)c(O)c(C(C)(C)C)c2)CC1 ?
RGS4 inh: inactive; MrgX1 PAM: inactive; RGS4 pot: inactive; MrgX1 antag: inactive; MrgX1 ag: inactive

What do the screens show for `COC1=C(Nc2ccc(C)cc2)C(=O)c2ccccc2C1=O`?
RGS4 inh: inactive; MrgX1 PAM: 17.1*; RGS4 pot: inactive; MrgX1 antag: inactive; MrgX1 ag: inactive
